Experimental data as given in paper PMC8906099 (Current Research in Parasitology & Vector-borne Diseases, 2021).
Converted amounts (≈) assume the structure as drawn. Read-outs that look alike come from different tables or passages of the source.

What was measured:
infected C2C12 cells = assay: Cytotoxicity in infected C2C12 cells after 72 h; assay type: cell-based, murine; details: 72 h
Procedure, shortened: (§1)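 C2C12 cells were infected with trypomastigotes (1:15) together with test compound (0.19–100 μM, 0.1% DMSO) for 72 h at 37 °C, 5% CO2. Host nuclei were counted by DAPI high-content imaging. Viability was the cell count relative to the DMSO-control mean. CC50 came from sigmoid fits. SI = CC50/IC50 against intracellular amastigotes of the same strain at 72 h.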

[1] = Cytotoxicity in infected C2C12 cells after 72 h; assay type: cell-based, murine; details: mouse
Procedure, shortened: as §1

[2] = system: several Streptococcus species; details: ref Vieira et al., 2018; cited from earlier work
non-infected C2C12 cells = assay: Cytotoxicity in non-infected cells; assay type: cell-based, murine; details: non-infected C2C12 CC50 / IC50 amastigotes CA-I/72 strain, 72 h
Procedure, shortened: (§2)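 Non-infected C2C12 cells (5 × 10^4 per well) were plated for 24 h. Test compound (0.19–100 μM, 2-fold, 0.1% DMSO) was then added for 72 h at 37 °C. Controls were untreated, DMSO 0.4% and Triton 15%. After a PBS wash, MTT (2 mg/ml) was added for 4 h, and absorbance was read at 450 nm (reference 620 nm). CC50 came from sigmoid fits. SI = CC50/IC50 against CA-I/72 amastigotes at 72 h.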

[3] = Cytotoxicity in non-infected cells; assay type: cell-based, murine; details: mouse, non-infected C2C12 cells
Procedure, shortened: as §2

[4] = system: non-infected LLC-MK2 cells; assay: Cytotoxicity in non-infected cells; assay type: cell-based, monkey; details: non-infected LLC-MK2 CC50 / IC50 amastigotes CA-I/72 strain, 72 h
Procedure, shortened: (§3)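 LLC-MK2 monkey kidney cells, grown in RPMI with 10% FBS at 37 °C and 5% CO2, were plated and after 24 h exposed to test compound (0.19–100 μM, 2-fold dilutions, 0.1% DMSO) for 72 h at 37 °C. Controls were untreated cells, 0.4% DMSO and 15% Triton. After a PBS wash, MTT (2 mg/ml) was added for 4 h, and absorbance read at 450/620 nm. SI is CC50 divided by the 72 h CA-I/72 intracellular amastigote IC50.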

[5] = Cytotoxicity in non-infected cells; assay type: cell-based, monkey; details: monkey, non-infected LLC-MK2 cells
Procedure, shortened: as §3

[6] = system: trypomastigotes of T. cruzi (Sylvio X10/4 strain); assay: Trypanocidal activity against trypomastigotes; assay type: cell-based; details: Trypanosoma cruzi, 72 h, read-out: IC50 ± SD, trypomastigotes
Procedure, shortened: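 Sylvio X10/4 trypomastigotes were taken from amastigote culture supernatant and seeded at 1 × 10^6 per well. Test compound was added at 0.19–100 μM (0.1% DMSO), with benznidazole (0.019–10 μM) and DMSO controls. Incubation was 72 h at 37 °C, 5% CO2. Viability was read with resazurin (40 μM in PBS), fluorescence 530/630 nm. IC50 came from sigmoid dose–response fits.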

[7] = system: amastigotes of T. cruzi Sylvio X10/4 strain; assay: Trypanocidal activity against intracellular amastigotes in C2C12 cells; assay type: cell-based; details: Trypanosoma cruzi, C2C12, 72 h, read-out: IC50 ± SD, amastigotes
Procedure, shortened: (§4)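 Trypomastigotes from C2C12 co-culture (DMEM, 10% FBS, 25 mM HEPES, pH 7.2) were seeded with C2C12 cells at a 1:15 infection rate. Test compound (0.19–100 μM, 2-fold, 0.1% DMSO) was added at the start. After 72 h at 37 °C, 5% CO2, cells were stained with DAPI 2 h and imaged confocally. Amastigote and host nuclei were told apart by size. IC50 came from sigmoid fits of the infection ratio normalised to controls. Mean ± SD, three experiments in triplicate.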

[8] = system: amastigotes of T. cruzi CA-I/72 strain; assay: as above; assay type: cell-based; details: Trypanosoma cruzi, C2C12, 72 h, read-out: IC50 ± SD, amastigotes
Procedure, shortened: as §4

[9] = system: amastigotes of T. cruzi Brazil strain; assay: as above; assay type: cell-based; details: Trypanosoma cruzi, C2C12, 72 h, read-out: IC50 ± SD, amastigotes
Procedure, shortened: as §4

[10] = system: intracellular amastigotes of T. cruzi CA-I/72 strain; assay: Time-course study against intracellular amastigotes; assay type: cell-based; details: Trypanosoma cruzi
Procedure, shortened: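 CA-I/72 trypomastigotes were incubated with C2C12 cells for 48 h to form intracellular amastigotes. Test compound was then added (0.19–100 μM, 2-fold, 0.1% DMSO), with benznidazole and DMSO controls. Incubation ran 8, 12, 24 or 48 h at 37 °C, 5% CO2. Growth inhibition was read by DAPI high-content imaging. IC50 came from sigmoid fits of the normalised infection ratio. Time trend was tested by linear regression and ANOVA.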

[11] = system: amastigotes of T. cruzi Sylvio X10/7 strain; assay: Trypanocidal activity against intracellular amastigotes in C2C12 cells; assay type: cell-based, Trypanosoma cruzi
Procedure, shortened: as §4

[12] = Time-course cytotoxicity in infected C2C12 cells; assay type: cell-based, murine; details: mouse
Procedure, shortened: (§5)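 This uses the CA-I/72 time-course infection format: a 48 h pre-infection of C2C12 cells, then test compound at 0.19–100 μM for 8, 12, 24 or 48 h, with DAPI imaging. Host viability was the total host cell count divided by the mean count of 0.1% DMSO controls. CC50 came from sigmoid fits. SI = CC50/IC50 against amastigotes at the matching time.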

[13] = system: C2C12 cells infected with intracellular amastigotes of T. cruzi (CA-I/72 strain); assay: Time-course cytotoxicity in infected C2C12 cells; assay type: cell-based, murine; details: infected C2C12 vs amastigotes CA-I/72, time-course
Procedure, shortened: as §5

[14] = infected C2C12, Sylvio X10/7 strain
[15] = C2C12 cells infected with T. cruzi Brazil strain
[16] = C2C12 cells infected with T. cruzi CA-I/72 strain
[17] = C2C12 cells infected with T. cruzi Sylvio X10/4 strain
[18] = C2C12 cells infected with T. cruzi Sylvio X10/7 strain
[19] = read-out: IC50 over the incubation times evaluated
[20] = Trypanosoma cruzi, C2C12, 72 h, read-out: IC50 ± SD, amastigotes, Sylvio X10/7 strain, 72 h incubation

O=C(/C=C/c1ccc(Cl)cc1)/C=C/c1ccc(Cl)cc1 [DBA 5, (1E,4E)-1,5-bis-(4-chlorophenyl)penta-1,4-dien-3-one]
SI (CC50/IC50) (infected C2C12 cells; infected C2C12, CA-I/72 strain): 0.45 | SI (CC50/IC50) (infected C2C12 cells; infected C2C12, Sylvio X10/4 strain): 0.20 | SI (CC50/IC50) (infected C2C12 cells; [14]): 0.16 | CC50 at 72 h [1, 15]: 12.4 ± 2.29 µM | CC50 at 72 h [1, 16]: 15.5 ± 1.25 µM | CC50 at 72 h [1, 17]: 11.8 ± 7.74 µM | CC50 at 72 h [1, 18]: 4.06 ± 2.31 µM | MIC [2]: 100 µg/mL (≈ 330 µM) | SI (CC50/IC50) (non-infected C2C12 cells): 1.13 | CC50 at 72 h [3]: 38.3 ± 1.69 µM | SI (CC50/IC50) [4]: 1.13 | CC50 at 72 h [5]: 38.1 ± 1.81 µM | IC50 [6]: 73.7 ± 2.08 µM | IC50 [7]: 56.9 ± 1.86 µM | IC50 [8]: 33.6 ± 1.39 µM | IC50 [9]: 6.37 ± 0.03 µM | IC50 ([10]; 8 h, read-out: IC50 ± SD): > 100 µM | IC50 ([10]; 12 h, read-out: IC50 ± SD): > 100 µM | IC50 ([10]; 24 h, read-out: IC50 ± SD): > 100 µM | IC50 ([10]; 48 h, read-out: IC50 ± SD): > 100 µM | IC50 [10, 19]: > 100 µM | IC50 [11, 20]: 25.3 ± 1.34 µM | CC50 at 8 h [12]: 93.29 ± 0.42 µM | CC50 at 12 h [12]: 10.6 ± 1.26 µM | CC50 at 24 h [12]: 0.3 ± 0.02 µM | CC50 at 48 h [12]: 0.2 ± 0.01 µM

O=C(Cn1ccnc1[N+](=O)[O-])NCc1ccccc1 [BZ, benznidazole, reference compound]
CC50 at 72 h [1, 15]: > 10 µM | CC50 at 72 h [1, 16]: > 10 µM | CC50 at 72 h [1, 17]: > 10 µM | CC50 at 72 h [1, 18]: > 10 µM | SI (CC50/IC50) (non-infected C2C12 cells): 18.73 | CC50 at 72 h [3]: 37.9 ± 1.54 µM | SI (CC50/IC50) [4]: 82.92 | CC50 at 72 h [5]: 168 ± 2.98 µM | IC50 [6]: 1.16 ± 0.04 µM | IC50 [7]: 4.12 ± 1.02 µM | IC50 [8]: 2.02 ± 0.12 µM | IC50 [9]: 1.28 ± 0.64 µM | IC50 ([10]; 8 h, read-out: IC50 ± SD): > 10 µM | IC50 ([10]; 12 h, read-out: IC50 ± SD): 6.85 ± 1.56 µM | IC50 ([10]; 24 h, read-out: IC50 ± SD): 5.97 ± 1.2 µM | IC50 ([10]; 48 h, read-out: IC50 ± SD): 1.54 ± 0.36 µM | IC50 [10, 19]: 1.54 to 10 µM | IC50 [11, 20]: 1.19 ± 0.25 µM | CC50 at 8 h [12]: > 10 µM | CC50 at 12 h [12]: 3.98 ± 0.31 µM | CC50 at 24 h [12]: 3.48 ± 0.7 µM | CC50 at 48 h [12]: 0.27 ± 0.07 µM | SI (CC50/IC50) ([13]; 12 h): 0.58 | SI (CC50/IC50) ([13]; 24 h): 0.58 | SI (CC50/IC50) ([13]; 48 h): 0.17

COc1cc(OC)c(/C=C/C(=O)/C=C/c2c(OC)cc(OC)cc2OC)c(OC)c1 [DBA 4, (1E,4E)-1,5-bis-(2,4,6-trimethoxyphenyl)penta-1,4-dien-3-one]
SI (CC50/IC50) (infected C2C12 cells; infected C2C12, CA-I/72 strain): 0.12 | SI (CC50/IC50) (infected C2C12 cells; [14]): 0.01 | CC50 at 72 h [1, 15]: 0.09 ± 0.11 µM | CC50 at 72 h [1, 16]: 0.6 ± 0.16 µM | CC50 at 72 h [1, 17]: 0.11 ± 0.1 µM | CC50 at 72 h [1, 18]: 0.37 ± 0.14 µM | SI (CC50/IC50) (non-infected C2C12 cells): > 10 | SI (CC50/IC50) (non-infected C2C12 cells; listed as 4): 10.71 | CC50 at 72 h [3]: 53.7 ± 1.26 µM | SI (CC50/IC50) [4]: ≥ 10 | SI (CC50/IC50) ([4]; listed as 4): 10.00 | CC50 at 72 h [5]: 50.1 ± 7.92 µM | IC50 [6]: > 100 µM | IC50 [7]: > 100 µM | IC50 [8]: 5.01 ± 1.14 µM | IC50 [9]: > 100 µM | IC50 ([10]; 8 h, read-out: IC50 ± SD): > 100 µM | IC50 ([10]; 12 h, read-out: IC50 ± SD): > 100 µM | IC50 ([10]; 24 h, read-out: IC50 ± SD): > 100 µM | IC50 ([10]; 48 h, read-out: IC50 ± SD): 34.5 ± 0.94 µM | IC50 [11, 20]: 33.1 µM | IC50 ([11]; read-out: IC50 ± SD, amastigotes, Sylvio X10/7 strain, 72 h incubation): 33.1 ± 2.05 µM | CC50 at 8 h [12]: > 100 µM | CC50 at 12 h [12]: 60.4 ± 1.11 µM | CC50 at 24 h [12]: 2.98 ± 0.24 µM | CC50 at 48 h [12]: 0.66 ± 0.29 µM | SI (CC50/IC50) ([13]; 48 h): 0.01
